# Results published in ChEMBL document CHEMBL2169848, “Synthesis physicochemical profile and PAMPA study of new NO-donor edaravone co-drugs” (Bioorg Med Chem, 2012).
# Calls of active or inactive are those of the source. The rule behind the calls is not given here.
# Assays:
# Thoracic aorta [1] = assay: Vasodilatory activity in Wistar rat denuded thoracic aorta assessed as inhibition of L-phenylephrine-induced contraction; type: functional, tissue-based
# How it was run: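 Endothelium-denuded thoracic aorta strips from male Wistar rats (180–200 g) in gassed Krebs-type buffer at 37 °C, pH 7.4. Strips equilibrated 1.5 h, then contracted with 1 µM L-phenylephrine. Cumulative concentrations added at plateau and isometric tension recorded. EC50 (±SEM) in µM from at least five experiments.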
# [2] = Half life in 0.1 M HCl/MeOH 60/40 (v/v) mixture by RP-HPLC analysis; type: physicochemical
# How it was run: (§1)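 Methanolic compound solution (0.5 mM, 2 mL) diluted to 10 mL with 0.1 M HCl/MeOH 60/40 (v/v) and kept at 37 °C. Aliquots taken at intervals and analysed by RP-HPLC (C18, acetonitrile/water gradient, 240 nm) with calibration over 1–200 µM. Half-life from n = 3.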
# Liver [3] = assay: Induction of nitrate production in Wistar rat liver homogenate at 200 uM by griess method; type: functional, tissue-based; conditions: TDE = time-dependent effect
# How it was run: (§2)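 Male Wistar rat liver homogenate (6.4 mg protein/mL; 2 mM GSH, 1 mM NADPH; Tris-HCl/KCl pH 7.4; 37 °C) with compound at 200 µM final. Deproteinized filtrate mixed with Griess reagent: nitrite after 10 min at 37 °C; nitrite+nitrate after VCl3 reduction, 45 min at 37 °C. Absorbance at 540 nm, calibration 1–100 µM. Expressed as %mol per mol compound, n = 3.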
# [4] = Lipophilicity, log P of the compound in octanol-buffer at pH 7 by HPLC analysis; type: physicochemical
# How it was run: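 Retention measured by isocratic RP-HPLC on an RP-amide-C16 column at 30 °C. Mobile phase was pH 7.0 phosphate buffer/methanol, 30–70%, ionic strength 20 mM; uracil used as dead-time marker. log kw extrapolated from at least four methanol ratios, each injected at least three times. Converted to logPoct via a reference line of 63 compounds.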
# [5] = Half life in Wistar rat liver homogenate at 200 uM by RP-HPLC analysis; type: ADME, tissue-based
# How it was run: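 Liver from male Wistar rats (200–250 g), 20% homogenate spun at 8000g. Incubated at 37 °C in Tris-HCl/KCl 100/150 mM, pH 7.4, with 6.4 mg protein/mL, 2 mM GSH and 1 mM NADPH. Compound 200 µM final, added from a 10 mM acetonitrile stock. Aliquots deproteinized with cold acetonitrile and analysed by RP-HPLC. Half-life from n = 3.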
# Mus musculus [6] = assay: Induction of nitrite release in mouse assessed as nitrite AUC (0 to 24 hrs) at 10 mg/kg, po measured over 24 hrs by LC-MS/MS analysis; type: organism-based; parameters: time < 24 hr, dose 10 mg/kg, route oral; conditions: in vivo
# How it was run: (§3)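 Mice dosed orally at 10 mg/kg in imwitor742/tween80 50/50; blood drawn at fixed times over 24 h and precipitated with 3 volumes acetonitrile. Nitrite converted to naphtotriazole with DAN (1 mM, 10 µL per 200 µL sample) at room temperature and measured by LC-MS/MS against a 0.01-10 µM NAT calibration; basal level and conversion factor from spikes; AUC0-24h.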
# Liver [7] = assay: Induction of nitrite production in Wistar rat liver homogenate at 200 uM by griess method; type: functional, tissue-based; conditions: TDE = time-dependent effect; how it was run: as §2
# Thoracic aorta [8] = assay: Vasodilatory activity in Wistar rat thoracic aorta assessed as inhibition of L-phenylephrine-induced contraction in presence of 1 uM 1H-[1,2,4]oxadiazolo[4,3-a]quinoxalin-1-one; type: functional, tissue-based
# How it was run: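 Same rat aorta strip protocol with 1 µM L-phenylephrine precontraction. 1 µM ODQ was added 5 min before contraction, pre-incubating for at least 30 min before the vasodilator. Isometric recording; EC50 (±SEM) in µM from at least five experiments.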
# [9] = Half life in 5% DMSO/0.1 M KCl by RP-HPLC analysis; type: physicochemical; conditions: for half-life: 5% DMSO/0.1 M KCl
# How it was run: (§4)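 10 mM DMSO stock added to water with 0.1 M KCl to give 5% DMSO (v/v), then filtered. Room temperature. Compound followed by RP-HPLC (C18, methanol/water gradient, 240 nm), calibration 1–200 µM. Half-life from n = 3.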
# [10] = Half life in human serum at 250 uM by RP-HPLC analysis; type: ADME, cell-free
# How it was run: (§5)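 Compound added from a 10 mM methanol stock to human serum (male AB plasma) at 37 °C, final 250 µM. Aliquots taken at intervals and deproteinized with acetonitrile containing 0.1% TFA, then centrifuged and filtered. Analysed by RP-HPLC. Half-life from n = 3.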
# [11] = Permeability of the compound by PAMPA-HDM method; type: ADME
# How it was run: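 96-well polycarbonate filters impregnated with 5% hexadecane in hexane. Donor held compound in water with 5% DMSO and 100 mM KCl; acceptor held the same medium. Incubated at room temperature with shaking at 150 rpm for 1–6 h. Both compartments quantified by RP-HPLC. logPe and retention R calculated with correction for hydrolysis; membrane integrity checked by electrical resistance.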
# Liver [12] = assay: Induction of nitrate production in Wistar rat liver homogenate at 200 uM after 5 hrs by griess method; type: functional, tissue-based; how it was run: as §2
# Liver [13] = assay: Induction of nitrite production in Wistar rat liver homogenate at 200 uM after 5 hrs by griess method; type: functional, tissue-based; how it was run: as §2
# Mus musculus [14] = assay: AUC (0 to 24 hrs) in mouse assessed isosorbide mononitrate as at 10 mg/kg, po after 24 hrs; type: ADME, organism-based, Plasma; parameters: time < 24 hr, dose 10 mg/kg, route oral; conditions: in vivo; how it was run: as §3
# [15] = Stability in 5% DMSO/0.1 M KCl by RP-HPLC analysis; type: physicochemical; how it was run: as §4
# Serum = assay: Stability in human serum at 250 uM by RP-HPLC analysis; type: ADME, cell-free; how it was run: as §5
# [16] = Stability in 0.1 M HCl/MeOH 60/40 (v/v) mixture by RP-HPLC analysis; type: physicochemical; conditions: buffer; how it was run: as §1
SMILES,inhibition (Thoracic aorta [1]),half-life [2],logD [4],half-life at 200 µM [5],EC50 (Thoracic aorta [8]),half-life [9],half-life at 250 µM [10],other results
O=C(O)c1ccc(OCC(CO[N+](=O)[O-])O[N+](=O)[O-])cc1 (configuration not stated),Dose-dependent effect,,,,,,,
Cc1cc(OC(=O)C(C)(C)CCCCO[N+](=O)[O-])n(-c2ccccc2)n1,Dose-dependent effect,24 h,4.3,2 min,> 100 µM,22 h,0.222 h,EC50 (Thoracic aorta [1]): 11 µM; Activity (Liver [3]): tde; AUC (Mus musculus [6]): 1790 µM·min; Activity (Liver [7]): tde
Cc1cc(OC(=O)c2ccc(CC(CO[N+](=O)[O-])O[N+](=O)[O-])cc2)n(-c2ccccc2)n1 (configuration not stated),,8 h,4.88,< 1 min,,,0.118 h,log Pe [11]: ND(Insoluble); Activity (Liver [12]): Active; t1/2 [9]: ND(Insoluble); Activity (Liver [13]): Active
Cc1cc(OC(=O)OCCCO[N+](=O)[O-])n(-c2ccccc2)n1,,1.4 h,3.35,< 1 min,,13 h,< 0.0167 h,AUC (Mus musculus [6]): 964 µM·min
Cc1cc(OC(=O)c2ccc(CCCO[N+](=O)[O-])cc2)n(-c2ccccc2)n1,,13 h,4.76,< 1 min,,,0.0667 h,log Pe [11]: ND(Insoluble); t1/2 [9]: ND(Insoluble)
O=C(O)c1ccc(CCCO[N+](=O)[O-])cc1,Dose-dependent effect,,,,> 100 µM,,,
O=[N+]([O-])O[C@H]1CO[C@H]2[C@@H]1OC[C@H]2O[N+](=O)[O-] [ISOSORBIDE DINITRATE],,,,,,,,AUC (Mus musculus [14]): 2352 µM·min
Cc1cc(OC(=O)OCCCCCCO[N+](=O)[O-])n(-c2ccccc2)n1,,4 h,4.39,< 1 min,,25 h,< 0.0167 h,
O=C(O)CCCCCO[N+](=O)[O-],Dose-dependent effect,,,,> 100 µM,,,
Cc1cc(OC(=O)CCCC(CO[N+](=O)[O-])O[N+](=O)[O-])n(-c2ccccc2)n1 (configuration not stated),,0.7 h,3.95,< 1 min,,10 h,< 0.0167 h,
Cc1cc(OC(=O)CCCCCO[N+](=O)[O-])n(-c2ccccc2)n1,,1 h,3.79,< 1 min,,31 h,< 0.0167 h,
Cc1cc(OC(=O)C(C)(C)CO[N+](=O)[O-])n(-c2ccccc2)n1,,1.9 h,3.55,< 1 min,,36 h,0.0317 h,
O=[N+]([O-])OCCCO [ABRUCOMSTAT],Dose-dependent effect,,,,> 100 µM,,,EC50 (Thoracic aorta [1]): 4 µM
CC(C)(CO[N+](=O)[O-])C(=O)O,Dose-dependent effect,,,,> 100 µM,,,EC50 (Thoracic aorta [1]): 13 µM
Cc1cc(OC(=O)C(C)(C)CCC(CO[N+](=O)[O-])O[N+](=O)[O-])n(-c2ccccc2)n1 (configuration not stated),Dose-dependent effect,10 h,4.04,3 min,> 100 µM,16 h,0.27 h,EC50 (Thoracic aorta [1]): 2.5 µM; Activity (Liver [3]): tde; Activity (Liver [12]): Active; Activity (Liver [7]): tde; Activity (Liver [13]): Active
CC(C)(CCC(CO[N+](=O)[O-])O[N+](=O)[O-])C(=O)O (configuration not stated),Dose-dependent effect,,,,> 100 µM,,,EC50 (Thoracic aorta [1]): 4.2 µM
O=[N+]([O-])OCCCCCCO,Dose-dependent effect,,,,> 100 µM,,,EC50 (Thoracic aorta [1]): 1.5 µM
CC1=NN(c2ccccc2)C(=O)C1 [EDARAVONE],,,1.44,,,,,Stability [15]: Stable; Stability (Serum): Stable; Stability [16]: Stable
Cc1cc(OC(=O)c2ccc(OCC(CO[N+](=O)[O-])O[N+](=O)[O-])cc2)n(-c2ccccc2)n1 (configuration not stated),,25 h,5.14,< 1 min,,,0.13 h,log Pe [11]: ND(Insoluble); Activity (Liver [12]): Active; t1/2 [9]: ND(Insoluble); Activity (Liver [13]): Active
O=C(O)c1ccc(OCCCO[N+](=O)[O-])cc1,Dose-dependent effect,,,,,,,
O=C(O)c1ccc(CC(CO[N+](=O)[O-])O[N+](=O)[O-])cc1 (configuration not stated),Dose-dependent effect,,,,> 100 µM,,,
CC(C)(CCCCO[N+](=O)[O-])C(=O)O,Dose-dependent effect,,,,> 100 µM,,,EC50 (Thoracic aorta [1]): 8.9 µM
Cc1cc(OC(=O)OCCCCC(CO[N+](=O)[O-])O[N+](=O)[O-])n(-c2ccccc2)n1 (configuration not stated),,3.1 h,4.63,< 1 min,,6 h,< 0.0167 h,Activity (Liver [12]): Active; Activity (Liver [13]): Active
Cc1cc(OC(=O)c2ccc(OCCCO[N+](=O)[O-])cc2)n(-c2ccccc2)n1,,35 h,4.74,< 1 min,,,0.0833 h,log Pe [11]: ND(Insoluble); t1/2 [9]: ND(Insoluble)
